Assay results from ChEMBL document CHEMBL2057177, “Analogues of fenarimol are potent inhibitors of Trypanosoma cruzi and are efficacious in a murine model of Chagas disease” (J Med Chem, 2012).
Values after ≈ are worked out from the molar mass of the structure shown. Active and inactive are the calls of the source. No cut-off for these calls is given here.

Tests used:
Trypanosoma cruzi [1] = assay: Antitrypanosomal activity against trypomastigotes of Trypanosoma cruzi Tulahuen expressing the beta- galactosidase gene infected rat L6 cells after 96 hrs; type: functional, organism-based; settings: L6, 96 h
Method in brief: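 Tulahuén trypomastigotes expressing β-galactosidase, maintained by serial passage in L6 cells. L6 cells seeded and left 24 h at 37 °C, 5% CO2, then infected at MOI 3 for 48 h. Compound exposure 96 h, benznidazole control. CPRG with 0.3% Nonidet P-40 added, absorbance at 530 nm after 4−6 h. IC50 taken from % inhibition curve; mean of at least two assays.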

L6 = assay: Cytotoxicity against rat L6 cells after 72 hrs by Alamar Blue assay; type: cell-based; settings: L6, 72 h
Method in brief: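 L6 rat skeletal myoblasts in RPMI 1640 with 10% FBS. Exposed to compound for 72 h, seven-point serial dilutions in triplicate. Alamar Blue read at 570 and 630 nm. IC50 is the mean of at least two assays; podophyllotoxin used as control.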

[2] = Kinetic solubility of the compound at pH 6.5 by nephelometric analysis; type: physicochemical; settings: buffer, read-out: Kinetic_solubility
CYP3A4/5 = CYP3A4/5 (Homo sapiens, UniProt P08684+P20815); assay: Inhibition of CYP3A4/5 in human liver microsomes; type: ADME, Microsome
[3] = Plasma concentration in Swiss mouse at 20 mg/kg, po after 1 hr; type: ADME, organism-based; design: dose 20 mg/kg, route oral
Method in brief: (§1)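 Nonfasted male Swiss outbred mice (23.8–39.9 g), fed throughout. Dosed by oral gavage as solution or suspension in aqueous vehicle. Plasma assayed by LC-MS against blank-plasma standards after acetonitrile precipitation; LLOQ 0.001–0.015 μM.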

[4] = Plasma concentration in Swiss mouse at 20 mg/kg, po after 8 hrs; type: ADME, organism-based; design: dose 20 mg/kg, route oral; method in brief: as §1
[5] = Plasma concentration in Swiss mouse at 20 mg/kg, po after 24 hrs; type: ADME, organism-based; design: dose 20 mg/kg, route oral
[6] = Plasma concentration in Swiss mouse at 100 mg/kg, po after 1 hr; type: ADME, organism-based; design: dose 100 mg/kg, route oral
Method in brief: (§2)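 Nonfasted male Swiss Outbred mice weighing 23.8−39.9 g, with food and water freely available, dosed by oral gavage as an aqueous solution or suspension. Plasma proteins precipitated with acetonitrile and compound quantified by LC-MS against standards made in blank mouse plasma. Lower limit of quantitation 0.001−0.015 μM.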

[7] = Plasma concentration in Swiss mouse at 100 mg/kg, po after 8 hrs; type: ADME, organism-based; design: dose 100 mg/kg, route oral; method in brief: as §2
Trypanosoma cruzi [8] = assay: Antitrypanosomal activity against trypomastigotes of Trypanosoma cruzi Tulahuen infected in Swiss mouse model of chagas disease assessed as decrease in parasite level in blood at 100 mg/kg, po administered 8 day after post infection qd for 20 days; type: functional; design: scale not given: the % may be the effect or the level left
Trypanosoma cruzi [9] = assay: Antitrypanosomal activity against trypomastigotes of Trypanosoma cruzi Tulahuen infected in Swiss mouse model of chagas disease assessed as increase in host survival at 100 mg/kg, po administered 8 day after post infection qd for 20 days; type: functional, organism-based; design: dose 100 mg/kg
Trypanosoma cruzi [10] = assay: Antitrypanosomal activity against trypomastigotes of Trypanosoma cruzi Tulahuen infected immunosuppressed Swiss mouse assessed as level of parasite in blood at 20 mg/kg, po administered 8 day after post infection qd for 20 days measured after 3 cycles of immunosuppression; type: functional, organism-based; design: dose 20 mg/kg
Trypanosoma cruzi [11] = assay: Antitrypanosomal activity against trypomastigotes of Trypanosoma cruzi Tulahuen infected immunosuppressed Swiss mouse assessed as level of parasite in blood at 100 mg/kg, po administered 8 day after post infection qd for 20 days measured after 3 cycles of immunosuppression; type: functional, organism-based; design: dose 100 mg/kg

| Structure (SMILES) | IC50 (Trypanosoma cruzi [1]) | IC50 (L6) | also measured |
| --- | --- | --- | --- |
| OC(c1ccc(Cl)cc1)(c1ccc(Cl)cc1)c1cccnc1 | 95 nM |  |  |
| OC(c1ccc(C(F)(F)F)cc1)(c1ccc(C(F)(F)F)cc1)c1cccnc1 | 15 nM |  |  |
| Clc1ccc(C(c2ccc(Cl)cc2)c2cncnc2)cc1 | 683 nM |  |  |
| OC(c1ccc(Cl)cc1)(c1ccc(Cl)cc1)c1cncnc1 | 220 nM |  |  |
| Clc1ccc(C(c2ccc(Cl)cc2)c2cccnc2)cc1 | 80 nM | 84700 nM |  |
| OC(c1ccc(Cl)cc1)(c1cccnc1)c1ccccc1Cl (racemic) |  |  | solubility kinetic [2]: 3.1 µg/mL (≈ 9.39 µM); IC50 (CYP3A4/5): 600 nM |
| Cc1ccccc1C(O)(c1ccc(Cl)cc1)c1cccnc1 (racemic) |  | 82000 nM |  |
| OC(c1ccc(Cl)cc1)(c1cccnc1)c1ccc(Br)cc1F (racemic) | 26 nM | 79200 nM |  |
| OC(c1ccc(Cl)cc1)(c1cccnc1)c1ccc(Cl)cc1F (racemic) | 10 nM | 59400 nM | solubility kinetic [2]: 1.6 µg/mL (≈ 4.6 µM); IC50 (CYP3A4/5): 900 nM |
| [O-][n+]1cncc(C(O)(c2ccc(Cl)cc2)c2ccccc2Cl)c1 (racemic) |  | > 100000 nM |  |
| COC(c1ccc(Cl)cc1)(c1cccnc1)c1ccccc1Cl (racemic) | 90 nM | 58700 nM |  |
| OC(c1ccc(Cl)cc1)(c1ncccn1)c1ccccc1Cl (racemic) |  | > 100000 nM |  |
| CC(C)CNC(c1ccc(Cl)cc1)(c1cccnc1)c1ccccc1Cl (racemic) | 606 nM |  |  |
| OC(c1ccc(Cl)cc1)(c1cccnc1)c1nccs1 (racemic) |  | > 100000 nM |  |
| OC(c1cccnc1)(c1cccs1)c1ccc(Cl)cc1F (racemic) | 5 nM | > 100000 nM |  |
| OC(c1ccc(Cl)cc1)(c1ccncn1)c1ccccc1Cl (racemic) |  | > 100000 nM |  |
| CS(=O)(=O)Nc1ccc(C(O)(c2ccc(Cl)cc2)c2cccnc2)cc1 (racemic) | 30 nM | > 100000 nM |  |
| CN(C)c1ccc(C(O)(c2ccc(C(F)(F)F)cc2)c2cccnc2)cc1 (racemic) | 6 nM |  |  |
| OC(c1ccc(Cl)cc1)(c1cccnc1)c1cnc(Cl)s1 (racemic) |  | > 100000 nM |  |
| NC(=O)c1ccc(C(O)(c2ccc(C(F)(F)F)cc2)c2cccnc2)cc1 (racemic) |  | > 100000 nM |  |
| COc1ccc(C(O)(c2ccc(Cl)cc2)c2cccnc2)cc1 (racemic) | 40 nM |  |  |

| Structure (SMILES) | IC50 (Trypanosoma cruzi [1]) | IC50 (L6) | also measured |
| --- | --- | --- | --- |
| OC(c1ccc(Cl)cc1)(c1cccnc1)c1ccsc1 (racemic) |  | > 100000 nM |  |
| CC(C)c1ccc(C(O)(c2ccc(C(F)(F)F)cc2)c2cccnc2)cc1 (racemic) | 2 nM | 56300 nM |  |
| CC(C)Oc1ccc(C(O)(c2ccc(C(F)(F)F)cc2)c2cccnc2)cc1 (racemic) | 4 nM |  | solubility kinetic [2]: 1.6 µg/mL (≈ 4.13 µM); IC50 (CYP3A4/5): 1400 nM |
| NC(=O)c1cccc(C(O)(c2cccnc2)c2ccc(Cl)cc2F)c1 (racemic) | 25 nM | > 100000 nM | solubility kinetic [2]: 50 µg/mL (≈ 140 µM); IC50 (CYP3A4/5): 3900 nM; concentration at 1 h [3]: 10500 nM; concentration at 8 h [4]: 440 nM; concentration at 24 h [5]: 6 nM |
| CC(C)C(=O)Nc1ncc(C(O)(c2ccc(Cl)cc2)c2cccnc2)s1 (racemic) | 21 nM |  |  |
| OC(c1ccc(Cl)cc1)(c1ccc(C(F)(F)F)cc1)c1cccnc1 (racemic) | 8 nM |  |  |
| OC(c1ccc(Cl)cc1)(c1cccnc1)c1ccccc1Br (racemic) | 70 nM |  |  |
| CC(C)Oc1ccc(C(O)(c2cccnc2)c2cnc(Cl)nc2)cc1 (racemic) | 304 nM | > 100000 nM |  |
| OC(c1ccc(Br)cc1)(c1ccc(C(F)(F)F)cc1)c1cccnc1 (racemic) | 20 nM |  |  |
| CC(C)Oc1ccc(C(O)(c2ccc(Cl)cc2)c2cccnc2)cc1 (racemic) | 2 nM |  | solubility kinetic [2]: 1.6 µg/mL (≈ 4.52 µM); IC50 (CYP3A4/5): 1900 nM; concentration at 1 h [6]: 9600 nM; concentration at 8 h [7]: 600 nM |
| CC(C)Oc1ccccc1C(O)(c1ccc(Cl)cc1)c1cccnc1 (racemic) |  | 48300 nM |  |
| NC(=O)c1cccc(C(O)(c2ccc(C(F)(F)F)cc2)c2cccnc2)c1 (racemic) | 70 nM | > 100000 nM |  |
| OC(c1ccc(Cl)cc1)(c1cccnc1)c1cncnc1 (racemic) |  | > 100000 nM | solubility kinetic [2]: > 100 µg/mL; IC50 (CYP3A4/5): 5000 nM; concentration at 1 h [3]: 300 nM; concentration at 8 h [4]: < 2 nM |
| COc1cccc(C(O)(c2ccc(Cl)cc2)c2cccnc2)c1 (racemic) | 60 nM |  |  |
| OC(c1ccc(Cl)cc1)(c1cccnc1)c1ccc(F)cc1F (racemic) | 16 nM |  |  |
| NC(c1ccc(Cl)cc1)(c1cccnc1)c1ccccc1Cl (racemic) | 90 nM |  |  |
| N#Cc1ccc(C(O)(c2ccc(Cl)cc2)c2cccnc2)c(F)c1 (racemic) |  | > 100000 nM |  |
| OC(c1ccc(Cl)cc1)(c1cccnc1)c1ccccc1F (racemic) | 35 nM | > 100000 nM |  |
| CC(C)Oc1ncc(C(O)(c2ccc(Cl)cc2)c2cccnc2)cn1 (racemic) | 60 nM | > 100000 nM |  |
| OC(c1ccc(Cl)cc1)(c1cncnc1)c1ccccc1F (racemic) |  | > 100000 nM |  |
| N#CC(c1ccc(Cl)cc1)(c1cccnc1)c1ccccc1Cl (racemic) | 50 nM |  |  |

| Structure (SMILES) | IC50 (Trypanosoma cruzi [1]) | IC50 (L6) | also measured |
| --- | --- | --- | --- |
| N#Cc1ccc(C(O)(c2ccc(Cl)cc2)c2cccnc2)cc1 (racemic) | 70 nM | > 100000 nM |  |
| Cc1ccc(C(O)(c2ccc(OC(C)C)cc2)c2cccnc2)c(F)c1 (racemic) | 3 nM |  |  |
| N#Cc1ccc(C(O)(c2ccc(C(F)(F)F)cc2)c2cccnc2)c(F)c1 (racemic) | 2 nM |  | solubility kinetic [2]: 6.3 µg/mL (≈ 16.9 µM); IC50 (CYP3A4/5): 4100 nM; concentration at 1 h [3]: 1400 nM; concentration at 8 h [4]: 300 nM; concentration at 24 h [5]: 50 nM |
| OC(c1ccc(C(F)(F)F)cc1)(c1cccnc1)c1ccc(Cl)cc1F (racemic) | 2 nM | > 100000 nM | solubility kinetic [2]: < 1.6 µg/mL; IC50 (CYP3A4/5): 1400 nM; concentration at 1 h [3]: 1240 nM; concentration at 8 h [4]: 230 nM; concentration at 24 h [5]: 3 nM |
| OC(c1ccc(Cl)cc1)(c1ccccn1)c1ccccc1Cl (racemic) | 27000 nM | > 100000 nM |  |
| Clc1ccc(C(c2cncnc2)c2ccccc2Cl)cc1 (racemic) |  | > 100000 nM |  |
| OC(c1ccc(Cl)cc1)(c1cccnc1)c1cncs1 (racemic) |  | > 100000 nM |  |
| OC(c1ccc(Cl)cc1)(c1cccnc1)c1ccccc1C(F)(F)F (racemic) | 120 nM |  |  |
| OC(c1ccc(Cl)cc1)(c1cnccn1)c1ccccc1Cl (racemic) |  | > 100000 nM |  |
| Cc1ccc(C(O)(c2ccc(Cl)cc2)c2cncnc2)cc1 (racemic) | 24 nM |  |  |
| OC(c1ccc(C(F)(F)F)cc1)(c1cccnc1)c1cc2ccccc2s1 (racemic) | 20 nM |  |  |
| CC(C)Oc1ccc(C(O)(c2cccnc2)c2ccc(Cl)cc2F)cc1 (racemic) | 1 nM |  | solubility kinetic [2]: 1.6 µg/mL (≈ 4.3 µM); IC50 (CYP3A4/5): 1100 nM |
| OC(c1ccc(Cl)cc1)(c1cccnc1)c1cccc(F)c1 (racemic) | 100 nM | 66000 nM |  |
| N#Cc1cccc(C(O)(c2ccc(Cl)cc2)c2cccnc2)c1 (racemic) |  | > 100000 nM |  |
| CC(C)Oc1cccc(C(O)(c2ccc(Cl)cc2)c2cccnc2)c1 (racemic) | 82 nM | 67600 nM |  |
| CC(C)Oc1ccc(C(O)(c2ccc(Cl)cc2)c2cccnc2)c(F)c1 (racemic) | 26 nM | 58200 nM |  |
| Nc1ncc(C(O)(c2ccc(Cl)cc2)c2cccnc2)s1 (racemic) | 260 nM | 56000 nM |  |
| OC(c1ccc(Cl)cc1)(c1ccc(C(F)(F)F)cc1)c1cncnc1 (racemic) | 197 nM | 66800 nM |  |
| OC(c1ccc(Cl)cc1)(c1cncnc1)c1cccc(F)c1 (racemic) |  | > 100000 nM |  |
| OC(c1ccc(Cl)cc1)(c1cccnc1)c1cccc(C(F)(F)F)c1 (racemic) | 70 nM |  |  |
| O=C(Cn1ccnc1[N+](=O)[O-])NCc1ccccc1 [BENZNIDAZOLE] |  |  | Activity (Trypanosoma cruzi [8]): >99%; Activity (Trypanosoma cruzi [9]): Active; Activity (Trypanosoma cruzi [10]): Active; Activity (Trypanosoma cruzi [11]): Active |
